Assay results as given in ChEMBL document CHEMBL3351269, “Phenylimidazoles as potent and selective inhibitors of coagulation factor XIa with in vivo antithrombotic activity” (J Med Chem, 2014).
pKi: −log10 of the molar value.

How the values were obtained:
[1] = Anticoagulant activity in healthy human plasma assessed as concentration required to 2 fold prolong clotting time by aPTT assay; format: functional
In short: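 Citrated human plasma from healthy volunteers (one-tenth volume 0.11 M buffered citrate; spun 2000g, 10 min, kept on ice). Inhibitor from 10 mM DMSO stock, diluted in plasma, up to seven concentrations. aPTT with Alexin: plasma warmed 1 min at 37 °C, reagent added, CaCl2 2 min later. Duplicates, as ratio to baseline. EC2x by linear interpolation, as total plasma concentration.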

Coagulation factor X = Coagulation factor X (Homo sapiens, UniProt P00742); assay: Inhibition of human coagulation factor 10a using N-benzoyl-Ile-Glu-(OH, OMe)-Gly-Arg-pNA as substrate by spectrophotometric analysis
In short: (§1)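 Purified human enzymes; reaction started by adding enzyme to substrate with or without inhibitor, excess substrate and inhibitor over enzyme, 1% DMSO, room temperature, 10–120 min. pNA read at 405 nm. FXIa, FXIIa and chymotrypsin in HEPES pH 7.4 with NaCl, KCl and PEG; FXa and kallikrein in phosphate pH 7.5; FVIIa in HEPES with CaCl2. IC50 from duplicates over 8–11 concentrations, converted to Ki assuming competitive inhibition.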

Coagulation factor XI = Coagulation factor XI (Homo sapiens, UniProt P03951); assay: Inhibition of human coagulation factor 11a using p-nitroaniline as substrate assessed as substrate hydrolysis by spectrophotometrically; in short: as §1
Plasma kallikrein = Plasma kallikrein (Homo sapiens, UniProt P03952); assay: Inhibition of human plasma kallikrein using H-D-Pro-Phe-Arg-pNA as substrate; in short: as §1
Coagulation factor VII = target: T1, Coagulation factor VII (Homo sapiens, UniProt P08709); assay: Inhibition of human coagulation factor 7a using H-(D)-Ile-Pro-Arg-pNA as substrate by spectrophotometric analysis; in short: as §1
T1 sequence (P08709 whole entry): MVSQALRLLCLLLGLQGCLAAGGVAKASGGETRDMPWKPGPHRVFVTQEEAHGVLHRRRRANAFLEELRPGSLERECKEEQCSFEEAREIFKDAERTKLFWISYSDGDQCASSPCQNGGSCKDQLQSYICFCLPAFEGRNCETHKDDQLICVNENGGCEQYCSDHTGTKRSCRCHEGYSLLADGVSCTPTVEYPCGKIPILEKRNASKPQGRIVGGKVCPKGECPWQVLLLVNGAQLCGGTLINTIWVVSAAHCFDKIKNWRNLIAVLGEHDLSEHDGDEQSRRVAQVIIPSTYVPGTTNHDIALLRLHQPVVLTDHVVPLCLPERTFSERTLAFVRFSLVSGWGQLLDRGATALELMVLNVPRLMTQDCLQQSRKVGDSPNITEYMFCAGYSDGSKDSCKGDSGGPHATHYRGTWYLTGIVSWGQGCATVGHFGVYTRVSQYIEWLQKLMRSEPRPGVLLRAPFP

[2] = Solubility of the compound in 100 mM phosphate buffer at pH 7.4; format: physicochemical
In short: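 Solubility of the amorphous bis-HCl salt in 100 mM phosphate buffer, pH 7.4.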

Oryctolagus cuniculus = assay: Antithrombotic activity in iv dosed New Zealand male rabbit AV-shunt thrombosis model assessed as inhibition of thrombus formation infused at 1 mg/kg/hr; format: functional; conditions: read-out: ID50 (the source's name)

Sequence of Coagulation factor X (P00742 41-179 limits assumed): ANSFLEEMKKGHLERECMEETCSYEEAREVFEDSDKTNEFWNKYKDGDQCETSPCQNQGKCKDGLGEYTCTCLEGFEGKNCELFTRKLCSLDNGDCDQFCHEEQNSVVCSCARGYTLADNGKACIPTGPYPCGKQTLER
Sequence of Coagulation factor X (P00742 235-488 limits assumed): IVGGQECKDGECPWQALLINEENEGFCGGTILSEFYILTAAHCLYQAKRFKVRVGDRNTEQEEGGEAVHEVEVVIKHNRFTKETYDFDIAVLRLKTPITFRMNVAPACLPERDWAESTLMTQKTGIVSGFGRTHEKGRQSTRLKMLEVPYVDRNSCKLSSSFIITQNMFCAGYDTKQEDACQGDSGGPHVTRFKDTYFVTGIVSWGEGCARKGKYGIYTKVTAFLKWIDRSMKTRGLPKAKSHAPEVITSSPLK
Sequence of Plasma kallikrein (P03952 20-390 limits assumed): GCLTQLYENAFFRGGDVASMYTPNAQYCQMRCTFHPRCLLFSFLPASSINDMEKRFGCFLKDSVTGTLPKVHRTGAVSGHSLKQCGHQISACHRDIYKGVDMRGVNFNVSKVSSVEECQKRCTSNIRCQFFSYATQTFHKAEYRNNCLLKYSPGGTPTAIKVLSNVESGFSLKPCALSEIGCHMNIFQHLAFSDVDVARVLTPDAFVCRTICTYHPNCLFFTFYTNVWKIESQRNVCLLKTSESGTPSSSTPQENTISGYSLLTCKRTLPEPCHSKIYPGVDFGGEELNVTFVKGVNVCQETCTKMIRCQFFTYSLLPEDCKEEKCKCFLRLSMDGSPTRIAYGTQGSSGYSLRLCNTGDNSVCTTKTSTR
Sequence of Plasma kallikrein (P03952 391-638 limits assumed): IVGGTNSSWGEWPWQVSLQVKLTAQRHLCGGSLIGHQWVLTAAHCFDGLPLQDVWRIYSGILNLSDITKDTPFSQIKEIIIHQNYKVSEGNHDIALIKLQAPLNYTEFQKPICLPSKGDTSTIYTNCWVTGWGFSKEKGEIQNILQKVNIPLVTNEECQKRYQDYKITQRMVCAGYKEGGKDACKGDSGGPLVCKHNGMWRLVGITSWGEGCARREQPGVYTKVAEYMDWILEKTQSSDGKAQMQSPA
Sequence of Coagulation factor XI (P03951 19-387 limits assumed): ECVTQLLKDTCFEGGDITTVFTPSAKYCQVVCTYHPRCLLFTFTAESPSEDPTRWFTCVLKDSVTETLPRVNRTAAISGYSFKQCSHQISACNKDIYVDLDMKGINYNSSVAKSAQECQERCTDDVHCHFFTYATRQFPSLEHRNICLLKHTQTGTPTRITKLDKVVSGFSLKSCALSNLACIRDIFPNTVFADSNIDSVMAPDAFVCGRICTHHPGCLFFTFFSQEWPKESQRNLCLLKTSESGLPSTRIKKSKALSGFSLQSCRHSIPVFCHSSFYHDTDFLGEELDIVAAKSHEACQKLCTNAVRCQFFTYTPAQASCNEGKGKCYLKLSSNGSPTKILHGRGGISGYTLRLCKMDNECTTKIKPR
Sequence of Coagulation factor XI (P03951 388-625 limits assumed): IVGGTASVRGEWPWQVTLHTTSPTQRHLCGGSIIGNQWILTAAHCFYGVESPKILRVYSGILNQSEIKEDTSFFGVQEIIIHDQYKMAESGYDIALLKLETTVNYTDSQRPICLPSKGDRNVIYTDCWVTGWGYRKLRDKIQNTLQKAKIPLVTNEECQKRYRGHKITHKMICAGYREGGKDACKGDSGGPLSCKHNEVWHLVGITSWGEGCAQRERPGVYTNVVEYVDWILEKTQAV

Structure (SMILES)	2aPTT [1]	pKi (Coagulation factor X)	pKi (Coagulation factor XI)	pKi (Plasma kallikrein)	pKi (Coagulation factor VII)	solubility [2]	ED50 (Oryctolagus cuniculus)
CC(C)CC(=O)Nc1cc(-c2ccc(C(N)=O)cc2C(=O)O)cc([C@@H]2C[C@](C)(c3ccccc3)c3cc(C(=N)N)ccc3N2)c1	2 µM	6.47	9.70	8.70	6.20		
NC[C@H]1CC[C@H](C(=O)N[C@@H](Cc2ccccc2)c2nc(-c3ccc(S(N)(=O)=O)cc3)c[nH]2)CC1		< 5.09	5.87	5.26	< 4.96		
NC[C@H]1CC[C@H](C(=O)N[C@@H](Cc2ccccc2)c2nc(-c3ccccc3)c[nH]2)CC1.O=C(O)C(F)(F)F	>40 µM	< 5.09	6.92	6.48	< 4.96		
N#Cc1ccc(-c2c[nH]c([C@H](Cc3ccccc3)NC(=O)[C@H]3CC[C@H](CN)CC3)n2)cc1		< 5.09	6.64	6.03	< 4.96		
COC(=O)c1ccc(-c2c[nH]c([C@H](Cc3ccccc3)NC(=O)[C@H]3CC[C@H](CN)CC3)n2)cc1		< 5.09	6.10	5.72	< 4.96		
CCOC(=O)Cc1ccc(-c2c[nH]c([C@H](Cc3ccccc3)NC(=O)[C@H]3CC[C@H](CN)CC3)n2)cc1		< 5.09	6.31	5.87	< 4.96		
N#Cc1cccc(-c2c[nH]c([C@H](Cc3ccccc3)NC(=O)[C@H]3CC[C@H](CN)CC3)n2)c1		< 5.09	5.95	5.93	< 4.96		
CCOC(=O)Cc1cccc(-c2c[nH]c([C@H](Cc3ccccc3)NC(=O)[C@H]3CC[C@H](CN)CC3)n2)c1		< 5.09	6.20	5.83	< 4.96		
NC[C@H]1CC[C@H](C(=O)N[C@@H](Cc2ccccc2)c2nc(-c3ccc(C(N)=O)cc3)c[nH]2)CC1.O=C(O)C(F)(F)F	>40 µM	< 5.05	7.52	7.22	< 4.96		
CNC(=O)c1ccc(-c2c[nH]c([C@H](Cc3ccccc3)NC(=O)[C@H]3CC[C@H](CN)CC3)n2)cc1		< 5.09	6.46	6.66	< 4.96		
CN(C)C(=O)c1ccc(-c2c[nH]c([C@H](Cc3ccccc3)NC(=O)[C@H]3CC[C@H](CN)CC3)n2)cc1		< 5.09	5.54	5.28	< 4.96		
NC[C@H]1CC[C@H](C(=O)N[C@@H](Cc2ccccc2)c2nc(-c3ccc(CC(=O)O)cc3)c[nH]2)CC1		< 5.09	6.82	6.12	< 4.96		
NC[C@H]1CC[C@H](C(=O)N[C@@H](Cc2ccccc2)c2nc(-c3cccc(C(N)=O)c3)c[nH]2)CC1		< 5.09	5.96	6.04	< 4.96		
NC[C@H]1CC[C@H](C(=O)N[C@@H](Cc2ccccc2)c2nc(-c3cccc(CC(=O)O)c3)c[nH]2)CC1		< 5.09	6.56	6.04	< 4.96		
NC[C@H]1CC[C@H](C(=O)N[C@@H](Cc2ccccc2)c2nc(-c3cccc(CC(N)=O)c3)c[nH]2)CC1		< 5.09	6.26	5.72	< 4.96		
NC[C@H]1CC[C@H](C(=O)N[C@@H](Cc2ccccc2)c2nc(-c3ccc(C(N)=O)cc3)c(Br)[nH]2)CC1.O=C(O)C(F)(F)F	10 µM	< 5.09	8.05	7.35	< 4.96		
NC[C@H]1CC[C@H](C(=O)N[C@@H](Cc2ccccc2)c2nc(-c3ccc(C(N)=O)cc3)c(Cl)[nH]2)CC1.O=C(O)C(F)(F)F	6 µM	< 5.05	8.40	7.70	< 4.96		
NC[C@H]1CC[C@H](C(=O)N[C@@H](Cc2ccccc2)c2nc(-c3ccc(C(N)=O)cc3)c(F)[nH]2)CC1.O=C(O)C(F)(F)F	2 µM	5.86	8.52	8.10	< 4.87		
NC[C@H]1CC[C@H](C(=O)N[C@@H](Cc2ccccc2)c2nc(-c3ccc4c(N)n[nH]c4c3)c[nH]2)CC1.O=C(O)C(F)(F)F	2 µM	< 5.09	8.52	7.30	< 4.96		
NC[C@H]1CC[C@H](C(=O)N[C@@H](Cc2ccccc2)c2nc(-c3ccc4c(N)n[nH]c4c3)c(F)[nH]2)CC1.O=C(O)C(F)(F)F	0.5 µM	< 5.09	9.52	8.70	5.21		
NC[C@H]1CC[C@H](C(=O)N[C@@H](Cc2ccccc2)c2ncc(-c3ccccc3)o2)CC1			5.84	5.46			
NC[C@H]1CC[C@H](C(=O)N[C@@H](Cc2ccccc2)c2nc(-c3ccccc3)n[nH]2)CC1			6.01	5.65			
NC[C@H]1CC[C@H](C(=O)N[C@@H](Cc2ccccc2)c2cc(-c3ccccc3)n[nH]2)CC1			5.16	5.30			
NC[C@H]1CC[C@H](C(=O)N[C@@H](Cc2ccccc2)c2nn(-c3ccccc3)c(=O)[nH]2)CC1			5.51	5.32			
NC[C@H]1CC[C@H](C(=O)N[C@@H](Cc2ccccc2)c2c[nH]c(-c3ccccc3)n2)CC1			5.79	5.35			
Cl.NC[C@H]1CC[C@H](C(=O)N[C@@H](Cc2ccccc2)c2nc(-c3ccc4c(N)n[nH]c4c3)c(Cl)[nH]2)CC1						946 µg/mL	0.6 mg/kg
NC[C@H]1CC[C@H](C(=O)N[C@@H](Cc2ccccc2)c2nc(-c3ccc(C(=O)O)cc3)c[nH]2)CC1 (mixture of isomers)		< 5.09	6.23	5.42	< 4.96		
NC[C@H]1CC[C@H](C(=O)N[C@@H](Cc2ccccc2)c2nc(-c3ccc(CC(N)=O)cc3)c[nH]2)CC1 (mixture of isomers)		< 5.09	6.40	5.88	< 4.96		
